Among the data in ChEMBL document CHEMBL1275312, “Synthesis of new pyrrolo[2,3-d]pyrimidine derivatives as antibacterial and antifungal agents” (2010) are zone of inhibition and MIC values, retold here.

≈ marks a conversion by molar mass, not a printed value.

Holding throughout (format): functional
Assay [1] has as its system Escherichia coli. The experiment in a line: Antimicrobial activity against Escherichia coli NCTC 10416 at 5 mg/ml after 24 hrs by agar well diffusion assay. As to conditions: NCTC 10416, 24 h, read-out: IZ. Put shortly:
(§1)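 Agar well diffusion against S. aureus NCTC-7447 and E. coli NCTC-10416 (maintained on Mueller-Hinton agar, 24 h, 37 ± 1 °C) and C. albicans ATCC-10145 (Sabouraud dextrose agar, 48 h, 28 ± 1 °C). Inocula: colonies suspended in 5 mL sterile saline. Wells pre-incubated 1 h in refrigerator, then incubated 24 h at 37 °C (bacteria) or 48 h at 28 °C (fungi). Inhibition zone diameter measured. DMSO blank.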
Background: Agar diffusion results depend on both activity and mobility in agar.

Assay [2] deals with Staphylococcus aureus. The assay is described as follows: Antimicrobial activity against Staphylococcus aureus NCTC 7447 at 5 mg/ml after 24 hrs by agar well diffusion assay. As to conditions: NCTC 7447, 24 h, read-out: IZ. In short, it runs like this:
as §1

In assay [3] the test system is Candida albicans. The experiment in a line: Antimicrobial activity against Candida albicans ATCC 10145 at 5 mg/ml after 48 hrs by agar well diffusion assay. As to conditions: ATCC 10145, 48 h, read-out: IZ. In short, it runs like this:
as §1

In assay [4] the test system is Escherichia coli. The assay is described as follows: Antimicrobial activity against Escherichia coli NCTC 10416 by twofold serial dilution method. Put shortly:
(§2)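 MIC by two-fold serial dilution, limited to compounds giving inhibition zones of at least 18 mm in the well diffusion screen. Strains: S. aureus NCTC-7447 and E. coli NCTC-10416 on Mueller-Hinton agar at 37 ± 1 °C; C. albicans ATCC-10145 on Sabouraud dextrose agar at 28 ± 1 °C. Inocula were colony suspensions in sterile saline. MIC taken as the lowest concentration (highest dilution) inhibiting growth.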

The test system of assay [5] is Staphylococcus aureus. The experiment in a line: Antimicrobial activity against Staphylococcus aureus NCTC 7447 by twofold serial dilution method. In short, it runs like this:
as §2

Regarding `Brc1ccc(-c2cc3c(ncn4ncnc34)n2-c2ccccc2)cc1`, the figures for the zone of inhibition at 5000 µg/mL in assay [1], in assay [2] and in assay [3] were 14 mm, 19 mm and 19 mm, respectively.
For orientation: MIC means the lowest concentration that inhibits growth of the organism. Low readings indicate inhibition by little substance, high ones a need for much substance. For the molecule `Cc1nc(N)c2cc(-c3ccccc3)n(-c3ccccc3)c2n1`, the MIC in assay [4] is 2500 µg/mL (≈ 8.32 mM); in assay [5] it was 1250 µg/mL (≈ 4.16 mM). Further, the zone of inhibition at 5000 µg/mL in assay [1] came to 18 mm; in assay [2], 20 mm; in assay [3], 21 mm.
In the case of `Cc1ccc(-c2cc3c(ncn4ncnc34)n2-c2ccccc2)cc1`, the zone of inhibition at 5000 µg/mL in assay [3] was found to be 11 mm.
Consider `CCO/C=N/c1c(C#N)cc(-c2ccc(F)cc2)n1-c1ccccc1`, for which the zone of inhibition at 5000 µg/mL in assay [1] was determined as 13 mm; in assay [2], 13 mm; in assay [3], 16 mm.
Turning to `Fc1ccc(-c2cc3c(ncn4ncnc34)n2-c2ccccc2)cc1`, the zone of inhibition at 5000 µg/mL in assay [1] came to 16 mm; in assay [2] it was 17 mm; in assay [3], 17 mm.
`Clc1ccc(-c2cc3c(ncn4nnnc34)n2-c2ccccc2)cc1`: the zone of inhibition at 5000 µg/mL in assay [1] is 15 mm; in assay [2], 14 mm; in assay [3], 17 mm.
`Fc1ccc(-c2cc3c(ncn4nnnc34)n2-c2ccccc2)cc1`: the zone of inhibition at 5000 µg/mL in assay [3] was determined as 11 mm.
For `C/C=N/c1ncnc2c1cc(-c1ccc(C)cc1)n2-c1ccccc1`, the zone of inhibition at 5000 µg/mL was 17 mm in assay [1], 16 mm in assay [2] and 15 mm in assay [3].
The like results for `c1ccc(-c2cc3c(ncn4ncnc34)n2-c2ccccc2)cc1` were, in that order, 16 mm, 13 mm and 17 mm.
Turning to `CCO/C=N/c1c(C#N)cc(-c2ccc(Br)cc2)n1-c1ccccc1`, the zone of inhibition at 5000 µg/mL in assay [3] worked out at 11 mm.
As to `Clc1ncnc2c1cc(-c1ccccc1)n2-c1ccccc1`, the zone of inhibition at 5000 µg/mL worked out at 14 mm in assay [1], 13 mm in assay [2] and 16.5 mm in assay [3].
The matching figures for `Cc1ccc(-c2cc3c(NN)ncnc3n2-c2ccccc2)cc1`: 13 mm, 14 mm and 17 mm.
Regarding `CCO/C=N/c1c(C#N)cc(-c2ccc(Cl)cc2)n1-c1ccccc1`, the zone of inhibition at 5000 µg/mL in assay [3] is 11 mm.
In the case of `Nc1ncnc2c1cc(-c1ccccc1)n2-c1ccccc1`, the values for the zone of inhibition at 5000 µg/mL in assay [1], in assay [2] and in assay [3] were 14 mm, 15 mm and 20 mm, respectively.
`Nc1nc(N)c2cc(-c3ccc(Cl)cc3)n(-c3ccccc3)c2n1`: the values for the zone of inhibition at 5000 µg/mL in assay [1], in assay [2] and in assay [3] were 14 mm, 24 mm and 23 mm, respectively. This molecule also returned an MIC in assay [5] of 1250 µg/mL (≈ 3.72 mM).
For the molecule `CCO/C=N/c1c(C#N)cc(-c2ccccc2)n1-c1ccccc1`, the zone of inhibition at 5000 µg/mL in assay [1] was found to be 17 mm; in assay [2], 16 mm; in assay [3] it was 19 mm.
Turning to `Cc1nc(N)c2cc(-c3ccc(Cl)cc3)n(-c3ccccc3)c2n1`, the figures for the zone of inhibition at 5000 µg/mL in assay [1], in assay [2] and in assay [3] were 14 mm, 25 mm and 24 mm, respectively. Besides, inhibition of growth in assay [5] (MIC) required 620 µg/mL (≈ 1.85 mM).
As for `CC1(C)S[C@@H]2[C@H](NC(=O)[C@H](N)c3ccccc3)C(=O)N2[C@H]1C(=O)O` [AMPICILLIN], the MIC in assay [4] came out at 1250 µg/mL (≈ 3.58 mM); in assay [5] it was 620 µg/mL (≈ 1.77 mM). Besides, the zone of inhibition at 5000 µg/mL in assay [1] and in assay [2] was 9 mm each time.
Regarding `Nc1ncnc2c1cc(-c1ccc(Cl)cc1)n2-c1ccccc1`, the zone of inhibition at 5000 µg/mL is 16 mm in assay [1], 17 mm in assay [2] and 16 mm in assay [3].
Take `N=c1c2cc(-c3ccc(F)cc3)n(-c3ccccc3)c2ncn1N`: the zone of inhibition at 5000 µg/mL in assay [1] worked out at 15 mm; in assay [2], 17 mm; in assay [3], 15 mm.
As to `Cc1ccc(-c2cc3c(=N)n(N)cnc3n2-c2ccccc2)cc1`, the MIC was determined as 2500 µg/mL (≈ 7.93 mM) in assay [4] and 620 µg/mL (≈ 1.97 mM) in assay [5]. Also, the zone of inhibition at 5000 µg/mL was 20 mm in assay [1], 21 mm in assay [2] and 21 mm in assay [3].
As for `NNc1ncnc2c1cc(-c1ccc(F)cc1)n2-c1ccccc1`, the MIC in assay [4] amounted to 1250 µg/mL (≈ 3.91 mM); in assay [5], 310 µg/mL (≈ 0.971 mM). Moreover, the results for the zone of inhibition at 5000 µg/mL in assay [1], in assay [2] and in assay [3] were 20 mm, 31 mm and 32 mm, respectively.
Take `N=c1c2cc(-c3ccccc3)n(-c3ccccc3)c2ncn1N`: the zone of inhibition at 5000 µg/mL in assay [1] was 16 mm; in assay [2] it was 21 mm; in assay [3], 23 mm. In assay [5], this molecule registered an MIC of 1250 µg/mL (≈ 4.15 mM).
On to `Brc1ccc(-c2cc3c(ncn4nnnc34)n2-c2ccccc2)cc1`, for which the zone of inhibition at 5000 µg/mL is 15 mm in assay [1], 16 mm in assay [2] and 17 mm in assay [3].
The matching figures for `Cc1ccc(-c2cc3c(N)nc(C)nc3n2-c2ccccc2)cc1`: 14 mm, 17 mm and 16 mm.
On to `Nc1nc(N)c2cc(-c3ccccc3)n(-c3ccccc3)c2n1`, for which the figures for the zone of inhibition at 5000 µg/mL in assay [1], in assay [2] and in assay [3] were 13 mm, 24 mm and 24 mm, respectively. In assay [5], inhibition of growth (MIC) required 620 µg/mL (≈ 2.06 mM).
Regarding `Cc1ccc(-c2cc3c(N)nc(N)nc3n2-c2ccccc2)cc1`, the MIC was 2500 µg/mL (≈ 7.93 mM) in assay [4] and 620 µg/mL (≈ 1.97 mM) in assay [5]. In addition, the figures for the zone of inhibition at 5000 µg/mL in assay [1], in assay [2] and in assay [3] were 19 mm, 25 mm and 23 mm, respectively.
As to `OC(Cn1cncn1)(Cn1cncn1)c1ccc(F)cc1F` [FLUCONAZOLE], in assay [3], the zone of inhibition at 5000 µg/mL was 26 mm.
On to `Clc1ncnc2c1cc(-c1ccc(Br)cc1)n2-c1ccccc1`, for which the zone of inhibition at 5000 µg/mL stood at 17 mm in assay [1], 16 mm in assay [2] and 17 mm in assay [3].
`Cc1ccc(-c2cc3c(N)ncnc3n2-c2ccccc2)cc1`: the figures for the zone of inhibition at 5000 µg/mL in assay [1], in assay [2] and in assay [3] were 14 mm, 23 mm and 25 mm, respectively. For the same molecule, 2500 µg/mL (≈ 8.32 mM) was the least that counted as inhibitory in assay [5] (MIC).
For `C/C=N\c1ncnc2c1cc(-c1ccc(Cl)cc1)n2-c1ccccc1`, the values for the zone of inhibition at 5000 µg/mL in assay [1], in assay [2] and in assay [3] were 16 mm, 17 mm and 17 mm, respectively.
For `C/C=N\c1ncnc2c1cc(-c1ccccc1)n2-c1ccccc1`, the zone of inhibition at 5000 µg/mL stood at 16 mm in assay [1], 21 mm in assay [2] and 21 mm in assay [3]. In addition, the MIC in assay [5] was 1250 µg/mL (≈ 4 mM).
In the case of `c1ccc(-c2cc3c(ncn4nnnc34)n2-c2ccccc2)cc1`, the values for the zone of inhibition at 5000 µg/mL in assay [1], in assay [2] and in assay [3] were 16 mm, 16 mm and 17 mm, respectively.
With `NNc1ncnc2c1cc(-c1ccccc1)n2-c1ccccc1`, the MIC in assay [4] came out at 2500 µg/mL (≈ 8.3 mM); in assay [5] it was 620 µg/mL (≈ 2.06 mM). The zone of inhibition at 5000 µg/mL was found to be 18 mm in assay [1], 27 mm in assay [2] and 31 mm in assay [3].
With `NNc1ncnc2c1cc(-c1ccc(Br)cc1)n2-c1ccccc1`, the results for the zone of inhibition at 5000 µg/mL in assay [1], in assay [2] and in assay [3] were 15 mm, 25 mm and 23 mm, respectively. In addition, in assay [5], the MIC came out at 620 µg/mL (≈ 1.63 mM).
On to `Cc1ccc(-c2cc3c(Cl)ncnc3n2-c2ccccc2)cc1`, for which the zone of inhibition at 5000 µg/mL in assay [1] is 13 mm; in assay [2], 12 mm; in assay [3], 16 mm.
The like results for `NNc1ncnc2c1cc(-c1ccc(Cl)cc1)n2-c1ccccc1` were, in that order, 16 mm, 17 mm and 19 mm.
Regarding `CN(C)[C@@H]1C(O)=C(C(N)=O)C(=O)[C@@]2(O)C(O)=C3C(=O)c4c(O)cccc4[C@@](C)(O)[C@H]3C[C@@H]12` [TETRACYCLINE], the zone of inhibition at 5000 µg/mL was determined as 18 mm in assay [1] and 20 mm in assay [2].
`N=c1c2cc(-c3ccc(Br)cc3)n(-c3ccccc3)c2ncn1N`: the minimal inhibitory concentration (MIC) in assay [4] came to 1250 µg/mL (≈ 3.29 mM); in assay [5] it was 310 µg/mL (≈ 0.815 mM). Moreover, the zone of inhibition at 5000 µg/mL was 27 mm in assay [1], 25 mm in assay [2] and 27 mm in assay [3].
`Clc1ccc(-c2cc3c(Cl)ncnc3n2-c2ccccc2)cc1`: the zone of inhibition at 5000 µg/mL in assay [1] is 13 mm; in assay [2], 12 mm; in assay [3], 12 mm.
In the case of `CCO/C=N/c1c(C#N)cc(-c2ccc(C)cc2)n1-c1ccccc1`, in assay [1], the zone of inhibition at 5000 µg/mL came to 11 mm.
Turning to `Clc1ccc(-c2cc3c(ncn4ncnc34)n2-c2ccccc2)cc1`, the zone of inhibition at 5000 µg/mL in assay [1] turned out to be 18 mm; in assay [2], 17.5 mm; in assay [3], 18 mm.
As to `Fc1ccc(-c2cc3c(Cl)ncnc3n2-c2ccccc2)cc1`, the figures for the zone of inhibition at 5000 µg/mL in assay [1], in assay [2] and in assay [3] were 13 mm, 15 mm and 15 mm, respectively.
